In ChEMBL document CHEMBL1671798, “A competition assay to identify amyloidogenesis inhibitors by monitoring the fluorescence emitted by the covalent attachment of a stilbene derivative to transthyretin” (Bioorg Med Chem, 2011):

Assays:
[1] = target: Transthyretin (Homo sapiens) (UniProt P02766); assay: Displacement of S-phenyl 3-(4-hydroxy-3,5-dimethylstyryl)benzothioate from human TTR assessed as fluorescence at 37 degC after 3 hrs; design: concentration or dose not given beside the values
Summary of the method: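 Commercial human serum with endogenous TTR (about 7.5 µM, as measured). Test compound (15 µM final) and S2 (5 µM final) were both added from DMSO stocks. Conjugate fluorescence was read every 10 min over 8 h on a plate reader. The 3 h value is given as % competition fluorescence.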

[2] = target: Transthyretin (Homo sapiens) (UniProt P02766); assay: Inhibition of wild type-TTR expressed in Escherichia coli assessed as amyloid fibril formation at pH 4.4 at 7. 2 uM after 72 hrs by acid-mediated aggregation assay relative to control; design: scale not given: the % may be the effect or the level left
[3] = target: Transthyretin (Homo sapiens) (UniProt P02766); assay: Displacement of 4-fluorophenyl 3-(4-hydroxy-3,5-dimethylstyryl)benzoate from recombinant TTR assessed as fluorescence at 37 degC after 3 hrs; design: concentration or dose not given beside the values
Summary of the method: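 Recombinant WT-TTR from E. coli at 3.6 µM in 10 mM sodium phosphate, 100 mM KCl, 1 mM EDTA, pH 7.0. Test compound (7.2 µM final, added from DMSO) was preincubated 4 h at 25 °C with slow vortexing. S1 (7.2 µM final) was then added. Fluorescence (ex 328/em 384 nm) was read every 10 min for 8 h at 37 °C. The 3 h value is given as % competition fluorescence.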

SMILES | Activity [1] | Activity [2] | Activity [3]
O=C(Nc1cc(Br)c(O)c(Br)c1)c1cc(F)cc(F)c1 | 35% | 10% | 12%
Cc1ccc(Cl)c(Nc2ccccc2C(=O)O)c1Cl | 85% | 3% | 62%
Cc1cc(Oc2ccccc2)cc(C)c1O | 81% | – | 76%
O=C(Nc1cc(Br)c(O)c(Br)c1)c1cccc(O)c1 | 18% | 9% | 26%
O=C(O)Cc1ccccc1Nc1c(Cl)cccc1Cl | 99% | 17% | 85%
O=C(Nc1cc(Br)c(O)c(Br)c1)c1cccc(F)c1 | 54% | 13% | 18%
Oc1c(Br)cc(/C=C/c2ccc(Br)cc2)cc1Br | 2% | 2% | -6%
O=C(Nc1cc(Br)c(O)c(Br)c1)c1ccc(O)cc1 | 16% | 21% | 32%
COc1c(Br)cc(C(=O)Nc2cc(Br)c(O)c(Br)c2)cc1Br | 44% | 10% | 4%
O=C(O)c1cc(-c2ccc(F)cc2F)ccc1O | 86% | 2% | 75%
CC(C(=O)O)c1ccc(-c2ccccc2)c(F)c1 (stereo unspecified) | 96% | 29% | 93%
O=C(O)c1cccc(C(=O)Nc2cc(Br)c(O)c(Br)c2)c1 | 85% | 11% | 77%
Oc1c(Br)cc(CCc2ccc(OC(F)F)cc2)cc1Br | 42% | 1% | -3%
COc1cc(CCc2cc(Br)c(O)c(Br)c2)cc(OC)c1 | 30% | 1% | 3%
Cc1cccc(CCc2cc(Br)c(O)c(Br)c2)c1 | 2% | 3% | -7%
Cc1cccc(Nc2ccccc2C(=O)O)c1C | 96% | 7% | 65%
O=C(Nc1cc(Br)c(O)c(Br)c1)c1cccc(Cl)c1 | 28% | 8% | 13%
O=C(Nc1ccccc1)Nc1cc(Br)c(O)c(Br)c1 | 100% | 9% | 82%
Nc1cccc(C(=O)Nc2cc(Br)c(O)c(Br)c2)c1 | 24% | 25% | 35%
O=C(O)c1ccccc1Nc1cccc(C(F)(F)F)c1 | 97% | 2% | 44%
O=C(Nc1ccccc1)c1cc(Br)c(O)c(Br)c1 | 61% | – | 42%
O=C(O)c1ccc(C(=O)Nc2cc(Br)c(O)c(Br)c2)cc1 | 45% | 11% | 57%
O=C(Nc1cc(Br)c(O)c(Br)c1)c1cccc(Br)c1 | 28% | 8% | 13%
O=C(Nc1cc(Br)c(O)c(Br)c1)c1ccccc1O | 29% | 2% | 2%
Brc1cc(Br)cc(Nc2ccccc2)c1 | 100% | – | 76%
Oc1c(Br)cc(CCc2cccc(C(F)(F)F)c2)cc1Br | 3% | 1% | -6%
COc1ccccc1/C=C/c1cc(Br)c(O)c(Br)c1 | 0% | 0% | -6%
COc1c(Cl)cc(C(=O)Nc2cc(Br)c(O)c(Br)c2)cc1Cl | 26% | 9% | 4%
